What was measured:
Mus musculus [1] = assay: Toxicity in Plasmodium chabaudi chabaudi infected C57BL/6J mice (Mus musculus) at 0.1 mg, intraperitoneally twice daily after 4 days; format: organism-based; settings: in vivo, ip, 96 h
Plasmodium chabaudi [2] = assay: Antimalarial activity against Plasmodium chabaudi chabaudi in C57BL/6J mice (Mus musculus) assessed as parasitemia on day 14 at 0.1 mg, intraperitoneally for 4 days; format: functional
Mus musculus [3] = assay: Toxicity in Plasmodium chabaudi chabaudi infected C57BL/6J mice (Mus musculus) at 2 mg, intraperitoneally twice daily after 7 days; format: organism-based; settings: in vivo, ip, 168 h
Plasmodium falciparum [4] = assay: Antimalarial activity after 48 hrs against drug-sensitive Plasmodium falciparum 3D7 by [3H]hypoxanthine uptake; format: functional, organism-based
Plasmodium falciparum [5] = assay: Antimalarial activity after 48 hrs against multidrug-resistant Plasmodium falciparum Dd2 by [3H]hypoxanthine uptake; format: functional, organism-based
Plasmodium falciparum [6] = assay: Antimalarial activity after 48 hrs against Plasmodium falciparum D10 by [3H]hypoxanthine uptake; format: functional, organism-based
[7] = Inhibition of Plasmodium falciparum recombinant M17 LAP
Outline: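 His-tagged PfLAP expressed in baculovirus-infected Sf9 cells and Ni-agarose purified. The enzyme was Co2+-activated (1 mM CoCl2, 50 mM Tris-HCl pH 8.0, 20 min) and H-Leu-NHMec hydrolysis was read at ex 370/em 460 nm, 37 °C. Ki came from Dixon plots of initial rates (26 nM enzyme, 2.5–100 µM substrate, 2.44–78.13 nM inhibitor). For time-dependent binding, Ki* came from steady-state progress curves (2 µM substrate, 19.53–312.5 nM).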

Plasmodium chabaudi [8] = assay: Antimalarial activity against Plasmodium chabaudi chabaudi in C57BL/6J mice (Mus musculus) assessed as parasitemia on day 8 at 2 mg, intraperitoneally twice daily for 7 days; format: functional
Plasmodium chabaudi [9] = assay: Antimalarial activity against Plasmodium chabaudi chabaudi in C57BL/6J mice (Mus musculus) assessed as parasitemia on day 11 at 2 mg, intraperitoneally twice daily for 7 days; format: functional
Plasmodium chabaudi [10] = assay: Antimalarial activity against Plasmodium chabaudi chabaudi in C57BL/6J mice (Mus musculus) assessed as reduction of parasitemia on day 11 at 2 mg, intraperitoneally twice daily for 7 days relative to control; format: functional; design: scale not given: the % may be the effect or the level left

With `CCN(CC)CCCC(C)Nc1ccnc2cc(Cl)ccc12` (stereo not given) [CHLOROQUINE] the Activity (Mus musculus [1]) was “Non-toxic”, the Activity (Plasmodium chabaudi [2]) was 6.9% and the Activity (Mus musculus [3]) was “Non-toxic”.
With `CC(C)C[C@H](CP(=O)(O)[C@H](N)CC(C)C)C(=O)O` the IC50 (Plasmodium falciparum [4]) was > 100 µM, the IC50 (Plasmodium falciparum [5]) was > 100 µM and the IC50 (Plasmodium falciparum [6]) was > 100 µM. It also gave a Ki [7] of 0.0973 µM.
For `CC(C)C[C@H](NC(=O)[C@@H](O)[C@H](N)Cc1ccccc1)C(=O)O.Cl` [BESTATIN HYDROCHLORIDE], the IC50 (Plasmodium falciparum [4]) was 8 µM, the Activity (Mus musculus [1]) was “Non-toxic” and the IC50 (Plasmodium falciparum [5]) was 12 µM. For the same molecule, the IC50 (Plasmodium falciparum [6]) was 11 µM, the Activity (Plasmodium chabaudi [8]) was 29.7% and the Ki [7] was 0.025 µM. For the same molecule, the Activity (Mus musculus [3]) was “Non-toxic”.
In the case of `N[C@H](CCc1ccccc1)P(=O)(O)CCC(=O)O`, the IC50 (Plasmodium falciparum [4]) is reported as > 100 µM, the IC50 (Plasmodium falciparum [5]) is reported as > 100 µM and the IC50 (Plasmodium falciparum [6]) is reported as > 100 µM. For the same molecule, the Ki [7] was 0.525 µM.
For `N[C@H](CCc1ccccc1)P(=O)(O)C[C@@H](Cc1ccccc1)C(=O)O`, the IC50 (Plasmodium falciparum [4]) was 24 µM, the Activity (Plasmodium chabaudi [9]) was 3.6% and the Activity (Mus musculus [1]) was “Non-toxic”. The Activity (Plasmodium chabaudi [10]) was 92%, the IC50 (Plasmodium falciparum [5]) was 20 µM and the IC50 (Plasmodium falciparum [6]) was 46 µM. For the same molecule, the Ki [7] was 0.0132 µM and the Activity (Mus musculus [3]) was “Non-toxic”.
`N[C@H](CCc1ccccc1)P(=O)(O)C[C@@H](Cc1ccc(O)cc1)C(=O)O` gave an IC50 (Plasmodium falciparum [4]) of 19 µM, an IC50 (Plasmodium falciparum [5]) of 13 µM and an IC50 (Plasmodium falciparum [6]) of 47 µM. It also gave a Ki [7] of 0.0104 µM.
